Data set [1] relates to HEK293. The data set can be described thus: Growth inhibition of HEK293 cells harboring Wnt after 24 hrs by CellTiter-Fluor assay. The format is cell-based. As to conditions: human, hek293, 24 h. An outline of the steps:
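HEK293 cells stably carrying the TOPFlash reporter were plated at 2000/well in DMEM with 10% FBS and incubated overnight. Compound was added with recombinant human Wnt-3a, then incubated 24 h at 37 °C. CellTiter-Fluor reagent was added and fluorescence read after 30 min at 37 °C.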

The test system of data set [2] is HEK293. Nature of the data set: Growth inhibition of unstimulated HEK293 cells up to 100 uM after 72 hrs by CellTiter-Fluor assay. In kind it is cell-based. As to conditions: human, hek293, 72 h. The procedure, abridged:
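Unstimulated HEK293 cells were plated at 3.5×10^5/well and grown for 24 h, then incubated with compound for 72 h. Viability was read with CellTiter-Fluor.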

For data set [3], the system named is HEK293. Nature of the data set: Inhibition of Wnt/beta-catenin/Axin signaling (unknown origin) expressed in HEK293 cells assessed as decrease in CycD1 mRNA level after 48 hrs by qPCR analysis. The format is cell-based. As to conditions: Homo sapiens. The procedure, abridged:
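HEK293 cells were treated with compound for 48 h, harvested in TRIzol, and Wnt target gene mRNA was quantified by qPCR.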
(Quantitative PCR measures a nucleic acid by following its amplification.)

The test system of data set [4] is HEK293. Nature of the data set: Inhibition of LiCl-activated Wnt/beta-catenin/Axin signaling (unknown origin) expressed in HEK293 cells assessed as degradation of beta-catenin by measuring decrease in beta-catenin protein expression after 24 hrs by Western blot method. In kind it is cell-based. As to conditions: Homo sapiens. The procedure, abridged:
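HEK293 cells were treated with compound in the presence of lithium chloride for 24 h. Lysis buffer contained 10 mM HEPES, 100 μM EDTA, 10 mM KCl, 0.5% NP40 and inhibitors. Protein was quantified by BCA, resolved on 10% SDS-PAGE, and immunoblotted for β-catenin.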
In general terms: In western blotting, separated proteins are transferred to a membrane and probed.

In data set [5] the test system is HEK293. Nature of the data set: Inhibition of Wnt/beta-catenin signaling (unknown origin) expressed in HEK293 cells assessed as increase in GSK3beta binding to beta-catenin after 12 hrs by immunoprecipitation method. As to conditions: Homo sapiens. In kind it is cell-based.
Data set [6] has as its system HEK293. Nature of the data set: Inhibition of Wnt/beta-catenin signaling (unknown origin) expressed in GSK3beta knock down HEK293 cells harboring TCF/LEF-responsive luciferase assessed as luminescence at 20 nM measured after 24 hrs by luciferase reporter gene assay relative to control. In kind it is cell-based. On the set-up: scale not given: the % may be the effect or the level left. The following applies: Homo sapiens. An outline of the steps: (§1)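 HEK293 cells were transfected with siRNA against GSK3β, Axin or CK1α using RNAiMAX for 36 h. Cells were then treated with or without compound at 20 nM for 24 h, and TCF/LEF luciferase reporter activity was read.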

Data set [7] concerns HEK293. The data set can be described thus: Inhibition of Wnt/beta-catenin signaling (unknown origin) expressed in Axin1 knock down HEK293 cells harboring TCF/LEF-responsive luciferase assessed as luminescence at 20 nM measured after 24 hrs by luciferase reporter gene assay relative to control. The format is cell-based. More on the design: scale not given: the % may be the effect or the level left. As to conditions: Homo sapiens. An outline of the steps:
as §1

Data set [8] deals with Glycogen synthase kinase-3 beta (Homo sapiens, UniProt P49841). Nature of the data set: Binding affinity to recombinant full length human N-terminal GST-tagged GSK3beta expressed in sf9 cells by SPR analysis. An outline of the steps: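 Recombinant GST-tagged human GSK3β. Binding was measured by surface plasmon resonance at a biosensor core facility, and K_D was determined.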
Chain of Glycogen synthase kinase-3 beta (P49841 whole entry): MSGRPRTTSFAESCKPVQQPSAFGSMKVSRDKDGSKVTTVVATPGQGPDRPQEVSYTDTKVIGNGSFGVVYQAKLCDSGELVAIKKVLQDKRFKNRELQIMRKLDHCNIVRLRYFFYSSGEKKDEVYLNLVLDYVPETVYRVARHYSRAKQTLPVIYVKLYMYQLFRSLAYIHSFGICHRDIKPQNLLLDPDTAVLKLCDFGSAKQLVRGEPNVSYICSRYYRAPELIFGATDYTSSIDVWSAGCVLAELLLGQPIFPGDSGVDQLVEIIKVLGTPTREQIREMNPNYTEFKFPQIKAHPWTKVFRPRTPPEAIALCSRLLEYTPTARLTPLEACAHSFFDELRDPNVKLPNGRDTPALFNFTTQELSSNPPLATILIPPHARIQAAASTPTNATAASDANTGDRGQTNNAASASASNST

The subject of the next data set is HepG2. Nature of the data set: Inhibition of Wnt/beta-catenin deletion mutant signaling in human HepG2 cells at 50 nM after 24 hrs by luciferase reporter gene assay. In kind it is cell-based. An outline of the steps: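 HepG2 cells carry the CTNNB1 Δ25–140 deletion and were transfected with the TCF/LEF luciferase reporter constructs. Compound was applied and reporter luminescence measured; mean ± S.D., n = 3.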
(A reporter such as luciferase makes a cellular process visible.)

The species entered for data set [9] is Mus musculus. Nature of the data set: Inhibition of Wnt/beta-catenin/Axin signaling in mouse hepatocytes assessed as decrease in G6PASE mRNA level at 5 uM by qPCR analysis. In kind it is cell-based. The procedure, abridged: (§2)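 Normal mouse hepatocytes were treated with 5 μM compound, and lipogenic and gluconeogenic gene mRNA was measured by qPCR; mean ± S.D. of triplicates.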

For data set [10], the species on record is Mus musculus. The data set can be described thus: Inhibition of Wnt/beta-catenin/Axin signaling in mouse hepatocytes assessed as decrease in SCD1 mRNA level at 5 uM by qPCR analysis. In kind it is cell-based. The procedure, abridged: as §2
Data set [11] in a line: Oral bioavailability in mouse at 10 mg/kg administered as single dose by LC-MS analysis. In kind it is ADME, organism-based. As to conditions: in vivo.
A short description of data set [12]: Half life in mouse at 10 mg/kg, po or 10 mg/kg, iv administered as single dose by LC-MS analysis. The format is ADME, organism-based. The following applies: in vivo. The procedure, abridged:
(§3)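 Compound was dissolved at 1 mg/ml in 10% Kolliphor EL and 10% polyethylene glycol in saline. Ten mice were split into intravenous and oral groups and given a single 10 mg/kg dose. Tail-vein blood was sampled at several time points and analysed by LC/MS/MS.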

The nature of data set [13]: Cmax in mouse at 10 mg/kg, po administered as single dose by LC-MS analysis. In kind it is ADME, organism-based. As to conditions: in vivo. On the set-up: dose 10 mg/kg, route oral. The procedure, abridged: as §3
Data set [14] in a line: Toxicity in high fat diet fed mouse up to 200 mg/kg, ip by LC-MS analysis. The format is organism-based. The following applies: in vivo.
For data set [15], the system named is Mus musculus. The data set can be described thus: Decrease in hepatic SREBP1 mRNA level in high fat diet fed C57BL/6J mouse at 40 mg/kg, ip administered every 2 days for 11 weeks by qPCR analysis. The format is functional, organism-based. The procedure, abridged:
(§4)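 Male mice, 8 weeks old, fed a 45% kcal fat diet for 6 weeks, then dosed i.p. every 2 days in corn oil vehicle for 11 weeks. Liver mRNA of the indicated genes was quantified at sacrifice; mean ± SEM, n = 5 per group.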

Data set [16] has as its system Mus musculus. The data set can be described thus: Decrease in hepatic FASN mRNA level in high fat diet fed C57BL/6J mouse at 40 mg/kg, ip administered every 2 days for 11 weeks by qPCR analysis. In kind it is functional, organism-based. An outline of the steps: as §4
In data set [17] the test system is Mus musculus. Nature of the data set: Decrease in hepatic SCD1 mRNA level in high fat diet fed C57BL/6J mouse at 40 mg/kg, ip administered every 2 days for 11 weeks by qPCR analysis. In kind it is functional, organism-based. An outline of the steps:
as §4

For data set [18], the system named is Mus musculus. The data set can be described thus: Effect on hepatic ACOT4 mRNA level in normal chow diet fed C57BL/6J mouse at 40 mg/kg, ip administered every 2 days for 11 weeks by qPCR analysis. The following applies: in vivo. The format is ADME, organism-based. The procedure, abridged:
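Male mice, 8 weeks old, kept on normal chow throughout and dosed i.p. every 2 days in corn oil vehicle for 11 weeks. Body weight gain, liver/body weight ratio, and liver mRNA of the indicated genes were measured at sacrifice; mean ± SEM, n = 5 per group where stated.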

For data set [19], the system named is Mus musculus. The data set can be described thus: Decrease in hepatic lipid accumulation in high fat diet fed C57BL/6J mouse at 40 mg/kg, ip administered every 2 days for 11 weeks. The format is functional, organism-based. The procedure, abridged: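 Male mice, 8 weeks old, 24–27 g, given a 45% kcal fat diet for 6 weeks, then dosed i.p. every 2 days in corn oil vehicle with the diet continued. Sacrifice was about 24 h after the last dose. Liver was examined by H&E. Liver and serum triglyceride were measured by kit. Serum chemistry was included, and liver/body weight ratio was calculated.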

The nature of data set [20]: Toxicity in high fat diet fed C57BL/6J mouse assessed as serum BUN level at 40 mg/kg, ip administered every 2 days for 11 weeks (reference value: 17.3 +/- 0.5 mg/dl). The format is organism-based. As to conditions: in vivo.
The nature of data set [21]: Toxicity in normal chow diet fed C57BL/6J mouse assessed as serum BUN level at 40 mg/kg, ip administered every 2 days for 11 weeks (reference value: 19 +/- 1.8 mg/dl). In kind it is organism-based. The following applies: in vivo.
Data set [22] can be described thus: Toxicity in normal chow diet fed C57BL/6J mouse assessed as serum uric acid level at 40 mg/kg, ip administered every 2 days for 11 weeks (reference value: 4 +/- 0.2 mg/dl). In kind it is organism-based. As to conditions: in vivo.

The structures appear in SMILES notation. Activity calls are given as the source filed them. The calls are words filed in the database; no cut-off is given here.

What is called Kd is the concentration at which binding is half-saturated. In general, bioavailability refers to dose-corrected exposure relative to a reference, in per cent. One may read the half-life as how long it takes for the measured level to halve. One may read the Cmax as the highest concentration seen after dosing. `Cc1ccccc1-n1nnc(C(=O)Nc2ccc3ccccc3n2)c1C`: the “growth inhibition (GI)” value in the data set on HEK293 [1] and with HEK293 [2] was “Non-Toxic” each time. The inhibition entry with HEK293 [3], in the data set on HEK293 [4], with HEK293 [5], in the data set listed under Mus musculus [9] and in the data set filed under Mus musculus [10] was “Active” throughout. Moreover, the Activity with HEK293 [6] is 69%; in the data set with HEK293 [7], 41%; in data set [14], “Non-Toxic”; in the data set on Mus musculus [18], “Non-Toxic”; in data set [20], 14.8 mg/dL; in data set [21], 21.8 mg/dL. Besides, the Activity in data set [22] was 3.8 mg/dL. For the same molecule, in data set [8], the Kd came to 4.3 µM. Also, the inhibition result with HepG2 was “inactive”. In addition, in [11], the bioavailability was 21%. This molecule registered a half-life in data set [12] of 2.8 to 3.3 h. Further, the Cmax in data set [13] is 2200 ng/mL. Besides, the outcome in the data set with Mus musculus [15], in the data set on Mus musculus [16], in the data set with Mus musculus [17] and with Mus musculus [19] was Active.

(Values after ChEMBL document CHEMBL4371095, “Triazole-Based Inhibitors of the Wnt/β-Catenin Signaling Pathway Improve Glucose and Lipid Metabolisms in Diet-Induced Obese Mice” (J Med Chem, 2019).)
